ChEMBL document CHEMBL1125896, “2-(oxadiazolyl)- and 2-(thiazolyl)imidazo[1,2-a]pyrimidines as agonists and inverse agonists at benzodiazepine receptors” (J Med Chem, 1991)

Columns and labels:
[1] = molecular target: GABA-A receptor; anion channel; test: Binding affinity towards benzodiazepine receptor by the displacement of [3H]flunitrazepam from rat brain preparations.
Rattus norvegicus [2] = test: Minimum effective dose on oral administration; assay type: functional; conditions: read-out: MED
Outline: (§1)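 Food-motivated conflict test in trained Lister rats: five alternating 4-min FI30 unpunished and five 3-min FR5 punished components. Dosing po 30 min before testing, first at 50 mg/kg in four rats, then at decreasing doses (20, 10, 5, 2, 1 mg/kg) if active. MED is the dose giving a significant rise in punished responding (Mann-Whitney U).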

Mus musculus [3] = species: Mus musculus; test: Dose of leptazol-inducing tonic seizures in CD-1 mice was determined and represented as ED50; assay type: functional
Mus musculus [4] = species: Mus musculus; test: Sedative/muscle relaxant effects in male CD-1 mice was assessed with a Ugo Basile rotating drum and the dose causing 50% decrease in time (ED50) was evaluated; assay type: functional
Outline: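 Rotating drum of 3 cm diameter at 16 rev/min; time on drum recorded 1 h after dosing. Mean for groups of 10 mice expressed as percentage of control group mean.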

Rattus norvegicus [5] = test: Compound was tested for conflict antagonism of chlordiazepoxide (CDZP) at 10 mg/kg orally.; assay type: functional; conditions: po, read-out: MED
Outline: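 Food-motivated conflict test in trained Lister rats: test compound given po with 10 mg/kg po chlordiazepoxide. Effect compared with chlordiazepoxide alone in the same rats in separate assays. Schedule of five alternating 4-min FI30 unpunished and five 3-min FR5 punished components.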

Mus musculus [6] = test: Intraperitoneal dose of leptazol-inducing tonic seizures in CD-1 mice was determined and represented as ED50; assay type: functional; conditions: ip
Rattus norvegicus [7] = test: Compound was tested for the minimum effective dose (MED) on oral administration; value ranges from 2-5 mg/Kg; assay type: functional; conditions: read-out: MED; outline: as §1
Mus musculus [8] = species: Mus musculus; test: The dose of leptazol-inducing tonic seizures in CD-1 mice was determined and represented as ED50.; assay type: functional
Rattus norvegicus [9] = test: Compound was tested for the minimum effective dose (MED) on oral administration; value ranges from 1-2 mg/Kg; assay type: functional; conditions: read-out: MED; outline: as §1
Mus musculus [10] = species: Mus musculus; test: Sedative/muscle relaxant effects in male CD-1 mice was assessed with a Ugo Basile rotating drum and the dose causing 50% decrease in time (ED50) was calculated.; assay type: functional
Outline: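 Male CD-1 mice, groups of 10, were placed on a rotating drum (3 cm diameter, 16 rev/min) 1 h after dosing and their time on the drum was recorded. The group mean was expressed as a percentage of the control group mean. The dose giving a 50% decrease came from best-fit lines through at least three dose-effect points, with 95% confidence limits by Litchfield and Wilcoxon.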

Rattus norvegicus [11] = test: Compound was tested for the minimum effective dose (MED) on oral administration; value ranges from 10-50 mg/Kg; assay type: functional; conditions: read-out: MED; outline: as §1

Compound	IC50 [1] [nM]	minimal effective dose (Rattus norvegicus [2]) [mg/kg]	further results
CCc1c(OC)nc2nc(-c3cc(C)no3)cn2c1C	4500	50	
CCc1c(SC)nc2nc(-c3noc(C)n3)cn2c1C	160	2	
CCc1c(OC)nc2nc(-c3noc(C)n3)c(Cl)n2c1C	10000	10	
CCCc1nnc(-c2cn3c(C)c(CC)c(OC)nc3n2)o1	> 10000	50	
CCCc1c(OC)nc2nc(-c3noc(C)n3)cn2c1C	1600	5	ED50 (Mus musculus [3]): 13 mg/kg; ED50 (Mus musculus [4]): 16.5 mg/kg
CCc1c(OC)nc2nc(-c3nc(C)cs3)cn2c1C	112	> 50	minimal effective dose (Rattus norvegicus [5]): 10 mg/kg; ED50 (Mus musculus [6]): 1.7 mg/kg
C/C=C/c1c(OC)nc2nc(-c3nnc(C)o3)cn2c1C	> 10000	> 50	
CCc1c(OC)nc2nc(-c3noc(C)n3)cn2c1C [FASIPLON]	500		ED50 (Mus musculus [3]): 7.4 mg/kg; minimal effective dose (Rattus norvegicus [7]): 2 mg/kg; ED50 (Mus musculus [4]): 17 mg/kg
CCCc1c(OC)nc2nc(-c3nc(C)cs3)cn2c1C	100	> 50	minimal effective dose (Rattus norvegicus [5]): 50 mg/kg
CCc1c(OC)nc2nc(-c3noc(C(F)(F)F)n3)cn2c1C			ED50 (Mus musculus [8]): 70 mg/kg; ED50 (Mus musculus [4]): > 200 mg/kg; minimal effective dose (Rattus norvegicus [9]): 1 mg/kg
C=CCc1c(OC)nc2nc(-c3noc(C)n3)cn2c1C	560	10	
CCc1c(SC)nc2nc(-c3nnc(C)o3)cn2c1C	320	5	
CCc1c(OC)nc2nc(-c3nnc(C)o3)cn2c1C		2	ED50 (Mus musculus [3]): 20 mg/kg; ED50 (Mus musculus [4]): > 200 mg/kg
C=CCc1c(OC)nc2nc(-c3nnc(C)o3)cn2c1C	2500	10	
CCc1nnc(-c2cn3c(C)c(CC)c(OC)nc3n2)o1	> 10000	50	
CCc1c(SC)nc2nc(-c3nc(C)cs3)cn2c1C	80	> 50	minimal effective dose (Rattus norvegicus [5]): 50 mg/kg
CCc1c(OC)nc2nc(-c3noc(C)n3)c(Br)n2c1C	10000	10	
CCc1c(OC)nc2nc(-c3nnc(C)s3)cn2c1C	> 10000		minimal effective dose (Rattus norvegicus [7]): 2 mg/kg

Compound	IC50 [1] [nM]	minimal effective dose (Rattus norvegicus [2]) [mg/kg]	further results
CCc1c(OC)nc2nc(-c3nccs3)cn2c1C	200		minimal effective dose (Rattus norvegicus [5]): 10 mg/kg
CCc1c(OC)nc2nc(-c3n[nH]c(C)n3)cn2c1C	> 10000	> 50	
CCc1c(OC)nc2nc(-c3cc(C)[nH]n3)cn2c1C	5000	> 50	
CNC1=Nc2ccc(Cl)cc2C(c2ccccc2)=[N+]([O-])C1 [CHLORDIAZEPOXIDE]		2	ED50 (Mus musculus [8]): 1.9 mg/kg; ED50 (Mus musculus [10]): 6.8 mg/kg
CCc1c(OC)nc2nc(-c3nc(C)c(C)s3)cn2c1C	2500	> 50	minimal effective dose (Rattus norvegicus [5]): > 50 mg/kg
COc1nc2nc(-c3nnc(C)o3)cn2c2c1CCCC2	3200	> 50	
CCOC(=O)c1csc(-c2cn3c(C)c(CC)c(OC)nc3n2)n1	2800	> 50	
CCc1c(OC)nc2nc(-c3nnc(-c4ccccc4)o3)cn2c1C	> 10000	> 50	
C=CCc1c(OC)nc2nc(-c3nc(C)cs3)cn2c1C	100	> 50	minimal effective dose (Rattus norvegicus [5]): > 50 mg/kg
CCc1c(OC)nc2nc(-c3nnco3)cn2c1C	10000	> 50	
CCc1c(OC)nc2nc(-c3cnco3)cn2c1C	2500	> 50	
COc1nc2nc(-c3noc(C)n3)cn2c2c1CCCC2 [TANIPLON]	560	5	ED50 (Mus musculus [3]): 55 mg/kg; ED50 (Mus musculus [4]): > 100 mg/kg
CCCc1c(OC)nc2nc(-c3nnc(C)o3)cn2c1C	7900	10	
CCc1c(OC)nc2nc(-c3nc(C)no3)cn2c1C	630	5	ED50 (Mus musculus [3]): 14 mg/kg; ED50 (Mus musculus [4]): > 100 mg/kg
COc1nc2nc(-c3nc(C)cs3)cn2c2c1CCCC2	22	> 50	minimal effective dose (Rattus norvegicus [5]): > 50 mg/kg
CCc1csc(-c2cn3c(C)c(CC)c(OC)nc3n2)n1	220	50	minimal effective dose (Rattus norvegicus [5]): 50 mg/kg
CCc1c(OC)nc2nc(-c3nc(C(F)(F)F)cs3)cn2c1C	2000	> 50	minimal effective dose (Rattus norvegicus [5]): > 50 mg/kg
CCc1c(OC)nc2nc(-c3nnc(C(F)(F)F)o3)cn2c1C	> 10000		minimal effective dose (Rattus norvegicus [11]): 10 mg/kg
